As a reminder, the inhibition is the relative decrease from the control value, in per cent.

Activity calls are given as the source filed them.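 Rule for the calls, unless noted: active = fluorescence slope higher than the sample average by over 3 SD (cut at about -0.22 in these data, passing the limit was not always enough); inactive = the rest.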

A short description of assay [1]: inhibitors of TNFa-induced NFkB p65 translocation, primary screen, imaging, HUVEC, MLSMR starter and 10KST1 sets (AID 438;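 active = inhibition above 20% together with a positive visual image hit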;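 note: compound added about 3h40 before a 20 min TNFalpha stimulation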;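 for inhibition: signal is the nuclear over cytoplasmic p65 intensity ratio per well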). To be noted: HUVEC TNFa-induced p65 nuclear translocation; cell count: measured here: nuclei count (cytotoxicity indicator), at 2.08 µM; inhibition: at 2 µM, stronger effect = higher value, 0% TNFa-plus-vehicle, 100% no-TNFa wells.
Assay [2] in a line: endothelial E-selectin expression blockers – imaging, HUVEC, immunofluorescence, MLSMR starter and 10KST1 sets, primary screen (AID 487;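 active = visually confirmed hit in the image check and inhibition above 20%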;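 for inhibition: signal is fraction of cell area covered by stained E-selectin grains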;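 for nuclei count: 100% = median nuclei count of all wells on the same plate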). The following applies: HUVEC TNFalpha-induced E-selectin immunofluorescence imaging, at 2 µM; inhibition: stronger effect = higher value; nuclei count: measured here: cell number, toxicity.
Assay [3] in a line: Primary imaging screen for DUSP6 inhibitors that restore phospho-Erk in transfected HeLa cells, chemical complementation (AID 609;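 active = compounds giving at least 50% inhibition in the cell-based MKP-3 phosphatase rescue imaging test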;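 for inhibition: phospho-Erk level distribution per well compared with pooled transfected vehicle control wells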). To be noted: HeLa MKP-3 transfected, phospho-Erk imaging KS statistic, at 10 µM, cells stimulated with TPA for 15 min.
Assay [4] has as its target Dual specificity protein phosphatase 6 (Homo sapiens) (UniProt Q16828). Described as above. To be noted: HeLa MKP-3 transfected, phospho-Erk imaging KS statistic; at 10 µM; stronger effect = higher value; cells stimulated with TPA for 15 min.
For assay [5], the target named is Voltage-gated potassium channel subunit beta-2 (Rattus norvegicus) (UniProt P62483). Briefly: inhibitors of rat Kvbeta2 reductase activity – biochemical, NADPH fluorescence, primary screen (AID 622).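 Note: slope of raw intensity against log time taken from 70 to 1610 s.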 The following applies: recombinant KvBeta, 4-cyanobenzaldehyde reduction, at 10 µM, stronger effect = higher value.
For assay [6] the target is unchanged. Description: enhancers of rat Kvbeta2 NADPH turnover – biochemical, NADPH fluorescence, primary screen (AID 623;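 active = NADPH fluorescence slope more negative than the mean of all samples by about 3 SD, 99.7% confidence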;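 note: fluorescence intensity change per second fitted from 20 to 320 s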). The following applies: Recombinant KvBeta, NADPH fluorescence decrease slope, 10 min; at 10 µM; stronger effect = lower value.
Assay [7] addresses Alpha-2C adrenergic receptor (Homo sapiens) (UniProt P18825). Description: compounds altering alpha2C-coupled GIRK flux – cell-based, HEK293 alpha2C/GIRK1/2, thallium flux, primary screen (AID 624;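 active = fluorescence slope after compound addition differing from the mean of all screened samples at 99.7% confidence, in either direction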;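 note: slope of fluorescence ratio to pre-addition baseline per second over 15 to 24 s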). To be noted: thallium flux BTC fluorescence, at 10 µM, actives lie on both sides.
Assay [8] is described as follows: inhibitors of larval lipid processing in zebrafish, primary screen, whole organism, PED6 fluorescence, gall bladder and intestine (AID 686;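 active = a full or partial loss of lipid-probe fluorescence in the fish gall bladder, intestine or both, judged by eye; inactive = no fluorescence loss, or compound toxic to the fish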;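 note: larvae 5 to 7 days old with five fish per well; signal comes from phospholipase A2 cleavage of quenched PED6 carried via bile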). The following applies: Zebrafish larvae PED6 lipid processing, fluorescence scoring; screened at 20 µM (by protocol). The gist of the method: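 Incubation: overnight exposure of larvae to compound plus PED6 / Test system: live zebrafish larvae aged 5-7 days, whole organism / Amount: 5 larvae per well / Read-out basis: visual per-well fluorescence inhibition score / Signal: visual fluorescence microscopy scoring of gall bladder, gut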

The nature of assay [9]: loss of swimming-algae plug formation – whole organism, Chlamydomonas reinhardtii, WT vs cilia-less mutant, absorbance, 96-well, primary screen (AID 463189;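 active = inhibition at or above 50% relative to wild type and mutant plate controls; inactive = inhibition below 50%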;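 note: 0% = wild type cc124 cells in DMSO and 100% = ciliumless bld1 mutant cells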). To be noted: Chlamydomonas reinhardtii gravitaxis, OD600 absorbance, 2 days; at 10 µM; stronger effect = higher value.
Where [10] appears, read: measured here: cell density z-score.
[11] abbreviates: measured here: nuclear c-Myc green intensity z-score.
Where [12] appears, read: measured here: nuclear pErk red intensity z-score, stronger effect = higher value.

Sequence of Voltage-gated potassium channel subunit beta-2 (Rattus norvegicus) (P62483 whole entry, looked up): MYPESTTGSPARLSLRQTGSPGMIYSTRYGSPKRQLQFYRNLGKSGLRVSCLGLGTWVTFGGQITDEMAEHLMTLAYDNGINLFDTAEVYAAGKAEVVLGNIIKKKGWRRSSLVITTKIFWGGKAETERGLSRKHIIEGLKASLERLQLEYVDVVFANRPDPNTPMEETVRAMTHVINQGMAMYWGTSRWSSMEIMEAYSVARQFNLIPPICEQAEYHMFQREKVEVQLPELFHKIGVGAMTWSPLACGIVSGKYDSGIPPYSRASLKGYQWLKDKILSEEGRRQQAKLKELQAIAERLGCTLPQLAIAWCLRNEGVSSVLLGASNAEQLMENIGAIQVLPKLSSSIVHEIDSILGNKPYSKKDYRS
Sequence of Alpha-2C adrenergic receptor (Homo sapiens) (P18825 whole entry, looked up): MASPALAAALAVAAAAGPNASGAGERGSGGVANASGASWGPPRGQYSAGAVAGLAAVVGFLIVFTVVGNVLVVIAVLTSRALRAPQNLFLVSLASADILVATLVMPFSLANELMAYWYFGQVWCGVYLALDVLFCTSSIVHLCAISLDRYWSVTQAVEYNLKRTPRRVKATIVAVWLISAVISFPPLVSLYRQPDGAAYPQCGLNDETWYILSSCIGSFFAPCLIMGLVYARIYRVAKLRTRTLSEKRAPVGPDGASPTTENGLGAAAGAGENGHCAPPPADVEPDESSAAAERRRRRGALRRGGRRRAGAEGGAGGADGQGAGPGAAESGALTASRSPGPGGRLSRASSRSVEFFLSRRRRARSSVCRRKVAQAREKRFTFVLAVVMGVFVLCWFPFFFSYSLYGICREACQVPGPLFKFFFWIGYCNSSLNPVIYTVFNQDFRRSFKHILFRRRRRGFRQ
Sequence of Dual specificity protein phosphatase 6 (Homo sapiens) (Q16828 whole entry, looked up): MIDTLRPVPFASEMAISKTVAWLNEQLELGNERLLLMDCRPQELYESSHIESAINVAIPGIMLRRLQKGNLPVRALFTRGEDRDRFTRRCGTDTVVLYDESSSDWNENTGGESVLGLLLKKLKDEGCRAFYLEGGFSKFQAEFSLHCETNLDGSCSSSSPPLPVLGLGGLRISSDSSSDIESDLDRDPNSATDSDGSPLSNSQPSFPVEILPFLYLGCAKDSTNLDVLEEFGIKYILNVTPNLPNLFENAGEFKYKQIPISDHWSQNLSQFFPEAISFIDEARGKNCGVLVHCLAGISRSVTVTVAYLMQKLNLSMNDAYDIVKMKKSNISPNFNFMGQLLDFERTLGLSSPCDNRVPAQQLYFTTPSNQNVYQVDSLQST

With `Cc1ccc(S(=O)(=O)NC(=O)NCc2ccc3c(c2)OCO3)cc1`, in assay [1], the cell count came to 396. Besides, the inhibition in assay [1] is -2.3% (inactive); in assay [2] it was -36.4% (inactive); in [4], 5.57% (inactive); in [9] it was -10% (inactive). Further, the nuclei count in assay [2] was found to be 91.6%. For the same molecule, the z-score in [3] (setting [10]) was -0.395; in assay [3] (setting [11]) it was 0.582; in [3] (setting [12]) it was -0.563. Further, in assay [5], the fluorescence slope was -0.485 (inactive). In addition, the NADPH fluorescence slope in [6] was -0.000226 (inactive). Besides, the slope in assay [7] was 0.00482 (inactive). Also, the call in assay [8] was inactive.
With `CC1(C)CC(=O)c2cc(C(=O)N3CCCC(C)(C)C3)c(=O)n(-c3ccccc3)c2C1`, in assay [1], the cell count came out at 523. In addition, the inhibition in assay [1] was -8% (inactive); in assay [2], -71.4% (inactive); in assay [4], 7.48% (inactive); in assay [9] it was 31.5% (inactive). Besides, the nuclei count in assay [2] is 121%. The z-score in assay [3] (setting [10]) worked out at 0.578; in [3] (setting [11]) it was 0.18; in assay [3] (setting [12]) it was 1.1. For the same molecule, in [5], the fluorescence slope was -0.48 (inactive). The NADPH fluorescence slope in [6] was -0.000165 (inactive). The slope in [7] is 0.00502 (inactive). Also, the call in [8] was inactive.
On to `O=C(Oc1ccccc1N1C(=O)CCC1=O)c1ccco1`, for which the cell count in assay [1] is 545. The inhibition in [1] is 4.9% (inactive); in assay [2], -119% (inactive); in [4], 3.5% (inactive); in assay [9] it was -13.9% (inactive). The molecule also registered a nuclei count in assay [2] of 118%. Moreover, the z-score in [3] (setting [10]) is 0.222; in assay [3] (setting [11]), -0.0545; in assay [3] (setting [12]) it was 0.413. Further, the fluorescence slope in assay [5] was -0.557 (inactive). Moreover, the NADPH fluorescence slope in assay [6] was -6.4e-05 (inactive). For the same molecule, the slope in [7] is 0.0069 (inactive). For the same molecule, in [8], the call was inactive.
`CC1CCc2cc(F)cc3c(O)c(C(=O)NCc4ccco4)c(=O)n1c23` (stereo unspecified): the cell count in assay [1] is 531. Besides, the inhibition in [1] was -4.5% (inactive); in [2], -39.2% (inactive); in assay [4], 5.26% (inactive); in [9], 6.44% (inactive). Also, the nuclei count in [2] was 138%. For the same molecule, the z-score in assay [3] (setting [10]) is -0.138; in [3] (setting [11]), 1.87; in [3] (setting [12]), -4.17. Besides, the fluorescence slope in assay [5] was -0.329 (inactive). Besides, the NADPH fluorescence slope in [6] was 4e-05 (inactive). The slope in assay [7] was 0.00603 (inactive). The molecule was classed as inactive in assay [8].
As to `N#CC1=C(SCC(=O)c2ccc(Cl)cc2)NC2=C(C(=O)CCC2)C1c1ccco1` (stereo unspecified), the cell count in [1] came out at 362. The inhibition in assay [1] is -6.1% (inactive); in assay [2], -118% (inactive); in assay [4] it was 9.42% (inactive); in [9], 13.1% (inactive). In assay [2], the nuclei count was determined as 147%. For the same molecule, the z-score in [3] (setting [10]) was 1.13; in assay [3] (setting [11]), -0.168; in [3] (setting [12]) it was -0.867. The fluorescence slope in [5] is -0.422 (inactive). The NADPH fluorescence slope in assay [6] is -0.000127 (inactive). In addition, the slope in assay [7] is 0.00564 (inactive). Also, the outcome in assay [8] was “active; weak signal in gallbladder and intestine”.
Regarding `CC(NC(=O)OC(C)(C)C)C(=O)Oc1ccc2ccc(=O)oc2c1` (stereo unspecified), the cell count in [1] stood at 566. Besides, the inhibition was -16.8% (inactive) in assay [1], -178% (inactive) in assay [2], 28.6% (inactive) in [4] and 1.2% (inactive) in [9]. The molecule further showed a nuclei count in assay [2] of 183%. Besides, the values for the z-score in [3] (setting [10]), in assay [3] (setting [11]) and in assay [3] (setting [12]) were 0.378, 1.02 and -0.959, respectively. In addition, the fluorescence slope in [5] is -0.0856 (inactive). Further, in assay [6], the NADPH fluorescence slope was -1.3e-05 (inactive). In addition, in assay [7], the slope was 0.00547 (inactive). The outcome in assay [8] was inactive.
Consider `COc1ccc(C(=O)c2sc(NC(C)C)nc2N)cc1OC`, for which the cell count in assay [1] worked out at 327. For the same molecule, the inhibition is -12.2% (inactive) in [1], -16.7% (inactive) in assay [2], -11.9% (inactive) in assay [4] and -3.2% (inactive) in assay [9]. This molecule also had a nuclei count in assay [2] of 105%. In addition, the z-score in assay [3] (setting [10]) is -0.265; in assay [3] (setting [11]) it was 0.429; in [3] (setting [12]) it was -0.628. The fluorescence slope in assay [5] is -0.458 (inactive). Moreover, the NADPH fluorescence slope in assay [6] was -6.7e-06 (inactive). Further, in assay [7], the slope is 0.0049 (inactive). Besides, in [8], the molecule was classed as inactive.

Source of the values: PubChem BioAssay.
